Results from ChEMBL document CHEMBL3243989, “Antibacterial N-[omega, omega'-bis(alicyclic and aryl)-sec-alkyl]poly(methylene)triamine and -tetramine hydrochloride salts” (J Med Chem, 1979).
Activity calls are given as the source filed them. The calls are words filed in the database; no cut-off is given here.

What was measured:
Staphylococcus aureus [1] = assay: Antibacterial activity against Staphylococcus aureus MB2865 assessed as growth inhibition; type: functional
Outline: (§1)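 MIC (µg/mL) by in vitro growth inhibition in an assay system at pH 7.4. Tetracycline was run routinely to check medium, incubation conditions and inoculum virility.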

[2] = tested on: Bordetella bronchiseptica; assay: Antibacterial activity against Bordetella bronchiseptica MB905 assessed as growth inhibition; type: functional; outline: as §1
Bacillus subtilis = assay: Antibacterial activity against Bacillus subtilis MB964 assessed as growth inhibition; type: functional; outline: as §1
Klebsiella aerogenes = assay: Antibacterial activity against Klebsiella aerogenes MB1503 assessed as growth inhibition; type: functional; outline: as §1
Pseudomonas aeruginosa [3] = assay: Antibacterial activity against Pseudomonas aeruginosa MB418 assessed as growth inhibition; type: functional; outline: as §1
Staphylococcus aureus [4] = assay: Antibacterial activity against Staphylococcus aureus MB108 assessed as growth inhibition; type: functional; outline: as §1
Pseudomonas aeruginosa [5] = assay: Antibacterial activity against Pseudomonas aeruginosa MB2245 assessed as growth inhibition; type: functional; outline: as §1
Salmonella = assay: Antibacterial activity against Salmonella schottmuelleri MB2837 assessed as growth inhibition; type: functional; outline: as §1
Escherichia coli = assay: Antibacterial activity against Escherichia coli MB2884 assessed as growth inhibition; type: functional; outline: as §1
[6] = tested on: Bordetella bronchiseptica; assay: Antibacterial activity against Bordetella bronchiseptica MB3551 assessed as growth inhibition; type: functional; outline: as §1
[7] = tested on: Corynebacterium pseudodiphtheriticum; assay: Antibacterial activity against Corynebacterium pseudodiphtheriticum assessed as growth inhibition at 2 to 8 ug/mL; type: functional, organism-based
Pasteurella multocida = assay: Antibacterial activity against Pasteurella multocida MB7 assessed as growth inhibition at 2 to 8 ug/mL; type: functional, organism-based
Proteus vulgaris = assay: Antibacterial activity against Proteus vulgaris MB838 assessed as growth inhibition at 200 ug/mL; type: functional, organism-based
Streptococcus pyogenes = assay: Antibacterial activity against Streptococcus pyogenes assessed as growth inhibition at 2 to 8 ug/mL; type: functional, organism-based

Row | Structure (SMILES) | MIC (Staphylococcus aureus [1]) [µg/mL] | MIC [2] [µg/mL] | MIC (Bacillus subtilis) [µg/mL] | MIC (Klebsiella aerogenes) [µg/mL] | MIC (Pseudomonas aeruginosa [3]) [µg/mL] | MIC (Staphylococcus aureus [4]) [µg/mL] | MIC (Pseudomonas aeruginosa [5]) [µg/mL] | MIC (Salmonella) [µg/mL] | MIC (Escherichia coli) [µg/mL] | MIC [6] [µg/mL] | growth inhibition (GI) [7] | growth inhibition (GI) (Pasteurella multocida) | growth inhibition (GI) (Proteus vulgaris) | growth inhibition (GI) (Streptococcus pyogenes)
1 | Cl.NCCCNCC(O)CNC(CCC1CCCCC1)CCC1CCCCC1 (stereo unspecified) | 15 | 4 | 4 | 6 | 20 | 8 | 8 | 4 | 8 | 4 | – | – | – | –
2 | Cc1ccc(C(C)(C)C)cc1CCCC(CCCc1cc(C(C)(C)C)ccc1C)NCCNCCNCCN.Cl | 60 | 15 | 4 | 10 | 50 | 15 | 80 | 10 | 60 | 10 | inactive | Active | inactive | Active
3 | CC(C)c1ccc(CCCC(CCCc2ccc(C(C)C)cc2)NCCNCCNCCN)cc1.Cl | 20 | 30 | 4 | 60 | 8 | 6 | 80 | 10 | 15 | 30 | inactive | Active | inactive | Active
4 | Cl.NCCCNCCCNC(CCCC1CCCCC1)CCCC1CCCCC1 | 8 | 4 | 4 | 4 | 8 | 4 | 8 | 4 | 8 | 4 | inactive | Active | inactive | Active
5 | CC(C)(C)c1ccc(CCCC(CCCc2ccc(C(C)(C)C)cc2)NCCCNCCCN)cc1.Cl | 10 | 8 | 8 | 40 | 80 | 20 | 40 | 8 | 40 | 8 | inactive | Active | inactive | Active
6 | Cl.NCCCNCCCNC(CCCC1CC=CCC1)CCCC1CC=CCC1 (stereo unspecified) | 10 | 2 | 4 | 6 | 20 | 6 | 15 | 4 | 10 | 4 | inactive | Active | inactive | Active
7 | CN(CCCNCCCN)C(CCC1CCCCC1)CCC1CCCCC1.Cl | 30 | 6 | 4 | 4 | 8 | 10 | 20 | 1 | 8 | 4 | inactive | Active | inactive | Active
8 | CC1(C)C2CCC(C2)C1CCC(CCC1C2CCC(C2)C1(C)C)NCCCN(CCCN)CCCN.Cl (stereo unspecified) | 4 | 4 | 4 | 30 | 50 | 6 | 30 | 4 | 50 | 2 | inactive | Active | inactive | Active
9 | CC(C)c1ccc(CCCC(CCCc2ccc(C(C)C)cc2)NCCCNCCCN)cc1.Cl | 20 | 10 | 6 | 20 | 15 | 20 | 40 | 10 | 40 | 10 | inactive | Active | inactive | Active
10 | CC1(C)C2CCC(C2)C1CCC(CCC1C2CCC(C2)C1(C)C)NCCCN1CCN(CCCN)CC1.Cl (stereo unspecified) | 20 | 4 | 8 | 4 | 200 | 6 | 200 | 6 | 20 | 8 | inactive | Active | inactive | Active
